For 2 molecules, Drug uptake and Activity results are on record in ChEMBL document CHEMBL5032534, “COUPY Coumarins as Novel Mitochondria-Targeted Photodynamic Therapy Anticancer Agents” (J Med Chem, 2021).

Active and inactive are the calls of the source. No cut-off for these calls is given here.

Data set [1] can be described thus: Drug uptake in nucleolus of human HeLa cells assessed as drug accumulation at 5 uM measured after 30 mins by confocal microscopic analysis. The note with it: 0.5 h. The format is ADME, subcellular. Summed up:
(§1)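 HeLa cells in high-glucose DMEM with 10% fetal calf serum were seeded on glass-bottom dishes for 24 h, then loaded with compound for 30 min at 37 °C. They were washed three times with DPBS and kept in phenol-red-free low-glucose DMEM. Live cells were imaged by confocal microscopy at 37 °C with 5% CO2, excited at 561 nm, with emission collected from 570 to 670 nm.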

Data set [2] in a line: Drug uptake in mitochondria of human HeLa cells assessed as drug accumulation at 5 uM measured after 30 mins by confocal microscopic analysis. The note with it: 0.5 h. Format: ADME. The gist of the method:
as §1

The nature of data set [3]: Drug uptake in human HeLa cells at 5 uM incubated for 30 mins by confocal microscopic analysis. The format is ADME, cell-based. The note with it: 0.5 h. Summed up:
as §1

Data set [4] can be described thus: Drug uptake in nucleolus of human HeLa cells assessed as drug accumulation at 0.5 uM measured after 30 mins by confocal microscopic analysis. Format: ADME, subcellular. The note with it: 0.5 h. The gist of the method: as §1
In data set [5] the test system is HeLa. In words: Induction of ROS generation in human HeLa cells at 5 uM incubated for 1 hr in dark followed by irradiation with visible light for 1 hr under hypoxic condition in presence of NaPyr by DCFH-DA staining based flow cytometric analysis. The note with it: time 2.0 hrs. The format is functional, cell-based. The gist of the method:
(§2)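 HeLa cells were seeded at 2 × 10^4/well for 24 h under 21% or 2% O2. They were co-treated with 5 μM compound plus a scavenger, which stayed present throughout: NAC 5 mM, NaN3 5 mM, mannitol 50 mM, tiron 5 mM, sodium pyruvate 10 mM or Trolox 0.1 mM. Cells were held 1 h dark, then 1 h under visible light, stained 30 min with 10 μM DCFH-DA, trypsinized and analysed by flow cytometry. At least two independent experiments, n = 3.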

The subject of data set [6] is HeLa. Kind of data set: Induction of superoxide anion generation in human HeLa cells assessed as increase in DHE fluorescence at 5 uM incubated for 1 hr in dark followed by irradiation with visible light for 1 hr under hypoxic condition in presence of tiron by DHE staining based flow cytometric analysis. The note with it: time 2.0 hrs. On the technique in general: A flow cytometer gives signals particle by particle.

Data set [7] concerns HeLa. Kind of data set: Induction of apoptosis in human HeLa cells assessed as increase in early apoptotic cells at 5 uM preincubated for 30 mins in dark followed by irradiation for 1 hr and measured after 24 hrs by Annexin V-FITC/ Propidium iodide staining based flow cytometry analysis. The format is functional, cell-based. The note with it: time 25.5 hrs. The gist of the method:
(§3)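 HeLa cells were seeded at 1.5 × 10^5/well overnight and treated for 0.5 h, with or without 1 h visible-light irradiation, followed by 24 h recovery. Cells were trypsinized, resuspended in binding buffer, labelled with FITC-Annexin V and propidium iodide for 15 min at room temperature in the dark, and analysed by flow cytometry. Cisplatin (30 μM) served as positive control.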

Data set [8] is described as follows: Drug uptake in human HeLa cells at 0.5 uM incubated for 30 mins by confocal microscopic analysis. The note with it: 0.5 h. The format is ADME, cell-based. The gist of the method:
as §1

Data set [9] relates to HeLa. In words: Induction of ROS generation in human HeLa cells at 5 uM incubated for 1 hr in dark followed by irradiation with visible light for 1 hr under hypoxic condition in presence of Trolox by DCFH-DA staining based flow cytometric analysis. Format: functional, cell-based. The note with it: time 2.0 hrs. The gist of the method: as §2
Data set [10] in a line: Drug uptake in mitochondria of human HeLa cells assessed as drug accumulation at 0.5 uM measured after 30 mins by confocal microscopic analysis. The note with it: 0.5 h. Format: ADME. Summed up: as §1
The test system of data set [11] is HeLa. Kind of data set: Induction of autophagy in human HeLa cells […] pretreated with wortmannin for 1 hr followed by irradiation schedule for 1 hr by MDC staining based confocal microscopic analysis. The format is functional.
In data set [12] the test system is HeLa. Kind of data set: Induction of ROS generation in human HeLa cells at 5 uM incubated for 1 hr in dark followed by irradiation with visible light for 1 hr under hypoxic condition in presence of NaN3 by DCFH-DA staining based flow cytometric analysis. The note with it: time 2.0 hrs. Format: functional, cell-based. Summed up: as §2
The subject of data set [13] is HeLa. Kind of data set: Induction of mitochondrial membrane potential loss in human HeLa cells at 5 uM measured after 24 hrs by JC-1 dye-based flow cytometric analysis. The format is functional, cell-based. Summed up: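 HeLa cells were seeded at 1.5 × 10^5 in 12-well plates for 24 h and treated for 24 h. Vehicle control held 0.4% DMSO and antimycin A (50 μM) served as positive control. Cells were stained with JC-1 (1 μM, 20 min) and analysed by flow cytometry (10^4 events; ex 488 nm; green 530 nm and red 585 nm channels). At least two independent experiments.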

A short description of data set [14]: Induction of singlet oxygen generation in air-saturated DCM solution assessed as reduction in 1,3-diphenylisobenzofuran absorption irradiated with 505 nanometer green light by DPBF-based assay. The format is functional.
For data set [15], the system named is HeLa. Kind of data set: Induction of ROS generation in human HeLa cells at 5 uM incubated for 1 hr in dark followed by irradiation with visible light for 1 hr under normoxic condition in presence of Trolox by DCFH-DA staining based flow cytometric analysis. The note with it: time 2.0 hrs. The format is functional, cell-based. The gist of the method:
as §2

Data set [16] relates to HeLa. In words: Induction of apoptosis in human HeLa cells assessed as increase in necrotic cells at 5 uM incubated for 30 mins in dark measured after 24 hrs by Annexin V-FITC/ Propidium iodide staining based flow cytometry analysis. The format is functional, cell-based. The note with it: time 24.5 hrs. The gist of the method:
as §3

The test system of data set [17] is HeLa. Kind of data set: Induction of ROS generation in human HeLa cells assessed as increase in intracellular ROS level at 5 uM incubated for 1 hr in dark followed by irradiation with visible light for 1 hr under hypoxic condition by DCFH-DA staining based flow cytometric analysis. The note with it: time 2.0 hrs. The format is functional, cell-based. Summed up:
as §2

The test system of data set [18] is HeLa. Kind of data set: Effect on cell cycle distribution in human HeLa cells assessed as reduction in G1 phase population at 5 uM preincubated for 30 mins in dark followed by light irradiation for 1 hr by RNase/propidium iodide staining based FACS analysis. The note with it: time 1.5 hrs. Format: functional. The gist of the method:
(§4)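 HeLa cells were seeded at 1.5 × 10^5/well and treated for 0.5 h, with or without 1 h visible-light irradiation, followed by 24 h recovery. Cells were fixed in ice-cold 70% ethanol for 1 h and stained with PI (40 μg/mL) plus RNase (1 μg/mL) for 30 min at 310 K. Analysis was by flow cytometry in the FL2-A channel. At least two independent experiments, n = 3.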

The subject of data set [19] is HeLa. Kind of data set: Induction of ROS generation in human HeLa cells at 5 uM incubated for 1 hr in dark followed by irradiation with visible light for 1 hr under normoxic condition in presence of 5 mM NAC by DCFH-DA staining based flow cytometric analysis. The format is functional, cell-based. The note with it: time 2.0 hrs. Summed up: as §2
In data set [20] the test system is HeLa. In words: Induction of ROS generation in human HeLa cells at 5 uM incubated for 1 hr in dark followed by irradiation with visible light for 1 hr under hypoxic condition in presence of 5 mM NAC by DCFH-DA staining based flow cytometric analysis. The note with it: time 2.0 hrs. The format is functional, cell-based. Summed up:
as §2

For data set [21], the system named is HeLa. In words: Effect on cell cycle distribution in human HeLa cells at 5 uM incubated for 30 mins in dark by RNase/propidium iodide staining based FACS analysis. The format is functional. Summed up:
as §4

Data set [22] concerns HeLa. In words: Induction of autophagy in human HeLa cells assessed as increase in MDC-positive autophagic vesicles at 5 uM preincubated for 30 mins followed by light irradiation for 1 hr and further incubated for 6 hrs in drug-free medium by MDC staining based confocal microscopic analysis. Format: functional, cell-based. The note with it: time 1.5 hrs. The gist of the method: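 HeLa cells were seeded at 1.5 × 10^4 cells/cm2 in chamber slides and given 0.5 h compound incubation, then 1 h visible-light irradiation. Medium was replaced for a 6 h recovery. Cells were stained with monodansylcadaverine (0.05 mM in PBS, 10 min, 310 K) and imaged by confocal microscopy (ex 405 nm). Vacuoles were counted in at least 10 cells from two experiments. Controls were starvation in EBSS for 2 h and resveratrol 50 μM for 2 h.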

On to `CCN(CC)c1ccc2c(c1)O/C(=C(/C#N)c1ccncc1)C=C2C`, for which the Drug uptake result in data set [1] is on record as “Active”; in data set [2], “Not Active”; in [3], “Active”.
With `CCN(CC)c1ccc2c(c1)O/C(=C(/C#N)c1cc[n+](C)cc1)C=C2C`, the Drug uptake result in [4], in [8] and in data set [10] was “Active” in each case. Besides, the outcome in data set [5], in [6], in data set [7], in data set [9], in data set [12] and in data set [14] was Active. Also, the result in data set [16], in data set [18] and in data set [22] was Active. In addition, the result in data set [11], in data set [13], in data set [15], in data set [17], in data set [19] and in data set [20] was inactive. In addition, the outcome in data set [21] was inactive.
